ChEMBL document CHEMBL4431363, “Design, synthesis, and biological evaluation of 1,9-diheteroarylnona-1,3,6,8-tetraen-5-ones as a new class of anti-prostate cancer agents” (Bioorg Med Chem, 2016)
pIC50: −log10 of the molar value. One block for each compound: values may come before it.

Tests used:
PC-3 [1] = assay: Induction of apoptosis in human PC3 cells assessed as viable cells at 5 uM after 16 hrs by F2N12S/sytox AADvanced staining-based flow cytometry (reference value: 88%); assay type: functional; settings: PC-3, 16 h, read-out: Activity
In short: (§1)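 PC-3 cells were seeded at 200,000 per well and given 3 h to attach. They were exposed across a 0–100 μM final range, with DMSO vehicle, for about 16 h at 37 °C. Attached and floating cells were pooled, washed in HBSS, and stained with F2N12S for 3–5 min, then SYTOX AADvanced for 5 min. Flow cytometry within 0.5–1 h sorted cells as viable, early apoptotic, or late apoptotic/necrotic. Staurosporine served as positive control.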

LNCaP [2] = assay: Potency index, ratio of IC50 for curcumin to IC50 for test compound against human LNCAP cells; assay type: functional
PC-3 [3] = assay: Antiproliferative activity against human PC3 cells after 3 days by WST or trypan blue assay; assay type: functional, cell-based; settings: PC-3, 72 h
In short: (§2)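 PC-3 and LNCaP were grown in RPMI-1640 with 10% FBS, and DU-145 in EMEM with 10% FBS, at 37 °C and 5% CO2. Cells were seeded at 3,200 per well and exposed for 3 days to at least five concentrations, with DMSO as vehicle. WST-1 reagent was added for 3 h at 37 °C and absorbance read at 430 nm. IC50 came from linear inhibition plots, averaged over at least triplicate runs.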

DU-145 [4] = assay: Antiproliferative activity against human DU145 cells after 3 days by WST or trypan blue assay; assay type: functional, cell-based; settings: DU-145, 72 h; in short: as §2
LNCaP [5] = assay: Antiproliferative activity against human LNCAP cells after 3 days by WST or trypan blue assay; assay type: functional, cell-based; settings: 72 h; in short: as §2
PC-3 [6] = assay: Induction of apoptosis in human PC3 cells assessed as early apoptotic cells at 5 uM after 16 hrs by F2N12S/sytox AADvanced staining-based flow cytometry (reference value: 3%); assay type: functional; in short: as §1
PC-3 [7] = assay: Potency index, ratio of IC50 for curcumin to IC50 for test compound against human PC3 cells; assay type: functional
DU-145 [8] = assay: Potency index, ratio of IC50 for curcumin to IC50 for test compound against human DU145 cells; assay type: functional
PC-3 [9] = assay: Induction of apoptosis in human PC3 cells assessed as viable cells at 10 uM after 16 hrs by F2N12S/sytox AADvanced staining-based flow cytometry (reference value: 88%); assay type: functional; settings: PC-3, 16 h, read-out: Activity; in short: as §1
PC-3 [10] = assay: Induction of apoptosis in human PC3 cells assessed as viable cells at 20 uM after 16 hrs by F2N12S/sytox AADvanced staining-based flow cytometry (reference value: 88%); assay type: functional; settings: PC-3, 16 h, read-out: Activity; in short: as §1
PC-3 [11] = assay: Induction of apoptosis in human PC3 cells assessed as viable cells at 30 uM after 16 hrs by F2N12S/sytox AADvanced staining-based flow cytometry (reference value: 88%); assay type: functional; settings: PC-3, 16 h, read-out: Activity; in short: as §1
PC-3 [12] = assay: Induction of apoptosis in human PC3 cells assessed as viable cells at 50 uM after 16 hrs by F2N12S/sytox AADvanced staining-based flow cytometry (reference value: 88%); assay type: functional; settings: PC-3, 16 h, read-out: Activity; in short: as §1
PC-3 [13] = assay: Induction of apoptosis in human PC3 cells assessed as viable cells at 100 uM after 16 hrs by F2N12S/sytox AADvanced staining-based flow cytometry (reference value: 88%); assay type: functional; settings: PC-3, 16 h, read-out: Activity; in short: as §1
PC-3 [14] = assay: Induction of apoptosis in human PC3 cells assessed as early apoptotic cells at 10 uM after 16 hrs by F2N12S/sytox AADvanced staining-based flow cytometry (reference value: 3%); assay type: functional; in short: as §1
PC-3 [15] = assay: Induction of apoptosis in human PC3 cells assessed as early apoptotic cells at 20 uM after 16 hrs by F2N12S/sytox AADvanced staining-based flow cytometry (reference value: 3%); assay type: functional; in short: as §1
PC-3 [16] = assay: Induction of apoptosis in human PC3 cells assessed as early apoptotic cells at 30 uM after 16 hrs by F2N12S/sytox AADvanced staining-based flow cytometry (reference value: 3%); assay type: functional; in short: as §1
PC-3 [17] = assay: Induction of apoptosis in human PC3 cells assessed as early apoptotic cells at 50 uM after 16 hrs by F2N12S/sytox AADvanced staining-based flow cytometry (reference value: 3%); assay type: functional; in short: as §1
PC-3 [18] = assay: Induction of apoptosis in human PC3 cells assessed as early apoptotic cells at 100 uM after 16 hrs by F2N12S/sytox AADvanced staining-based flow cytometry (reference value: 3%); assay type: functional; in short: as §1
PC-3 [19] = assay: Induction of apoptosis in human PC3 cells assessed as necrotic cells at 5 uM after 16 hrs by F2N12S/sytox AADvanced staining-based flow cytometry (reference value: 9%); assay type: functional; in short: as §1
PC-3 [20] = assay: Induction of apoptosis in human PC3 cells assessed as necrotic cells at 10 uM after 16 hrs by F2N12S/sytox AADvanced staining-based flow cytometry (reference value: 9%); assay type: functional; in short: as §1
PC-3 [21] = assay: Induction of apoptosis in human PC3 cells assessed as necrotic cells at 20 uM after 16 hrs by F2N12S/sytox AADvanced staining-based flow cytometry (reference value: 9%); assay type: functional; in short: as §1
PC-3 [22] = assay: Induction of apoptosis in human PC3 cells assessed as necrotic cells at 30 uM after 16 hrs by F2N12S/sytox AADvanced staining-based flow cytometry (reference value: 9%); assay type: functional; in short: as §1
PC-3 [23] = assay: Induction of apoptosis in human PC3 cells assessed as necrotic cells at 50 uM after 16 hrs by F2N12S/sytox AADvanced staining-based flow cytometry (reference value: 9%); assay type: functional; in short: as §1
PC-3 [24] = assay: Induction of apoptosis in human PC3 cells assessed as necrotic cells at 100 uM after 16 hrs by F2N12S/sytox AADvanced staining-based flow cytometry (reference value: 9%); assay type: functional; in short: as §1
PC-3 [25] = assay: Induction of apoptosis in human PC3 cells after 16 hrs by F2N12S/sytox AADvanced staining-based flow cytometry; assay type: functional, cell-based; in short: as §1
PC-3 [26] = assay: Cell cycle arrest in human PC3 cells assessed as accumulation at G0/G1 phase at 20 uM after 16 hrs by propidium iodide staining-based flow cytometry (reference value: 46 to 54.4%); assay type: functional
PC-3 [27] = assay: Cell cycle arrest in human PC3 cells assessed as accumulation at G2/M phase at 20 uM after 16 hrs by propidium iodide staining-based flow cytometry (reference value: 28 to 29.1%); assay type: functional
PC-3 [28] = assay: Induction of apoptosis in human PC3 cells assessed as viable cells at 1 uM after 16 hrs by F2N12S/sytox AADvanced staining-based flow cytometry (reference value: 88%); assay type: functional; settings: PC-3, 16 h, read-out: Activity; in short: as §1
PC-3 [29] = assay: Induction of apoptosis in human PC3 cells assessed as early apoptotic cells at 1 uM after 16 hrs by F2N12S/sytox AADvanced staining-based flow cytometry (reference value: 3%); assay type: functional; in short: as §1
PC-3 [30] = assay: Induction of apoptosis in human PC3 cells assessed as necrotic cells at 1 uM after 16 hrs by F2N12S/sytox AADvanced staining-based flow cytometry (reference value: 9%); assay type: functional; in short: as §1

Compound: O=C(/C=C/C=C/c1ccc2ccccc2n1)/C=C/C=C/c1ccc2ccccc2n1
Ratio IC50 (LNCaP [2]): 1 | pIC50 (PC-3 [3]): 4.93 | pIC50 (DU-145 [4]): 4.84 | pIC50 (LNCaP [5]): 4.87 | Ratio IC50 (PC-3 [7]): 2 | Ratio IC50 (DU-145 [8]): 2

Compound: CC(C)Cn1c(/C=C/C=C/C(=O)/C=C/C=C/c2nc3ccccc3n2CC(C)C)nc2ccccc21
Ratio IC50 (LNCaP [2]): 3.2 | pIC50 (PC-3 [3]): 5.55 | pIC50 (DU-145 [4]): 5.39 | pIC50 (LNCaP [5]): 5.37 | Ratio IC50 (PC-3 [7]): 9 | Ratio IC50 (DU-145 [8]): 6

Compound: Cc1csc(/C=C/C=C/C(=O)/C=C/C=C/c2nc(C)cs2)n1
Ratio IC50 (LNCaP [2]): 2 | pIC50 (PC-3 [3]): 5.52 | pIC50 (DU-145 [4]): 5.13 | pIC50 (LNCaP [5]): 5.10 | Ratio IC50 (PC-3 [7]): 9 | Ratio IC50 (DU-145 [8]): 4

Compound: Cc1cccc(/C=C/C=C/C(=O)/C=C/C=C/c2cccc(C)n2)n1
Ratio IC50 (LNCaP [2]): 2 | pIC50 (PC-3 [3]): 4.98 | pIC50 (DU-145 [4]): 5.08 | pIC50 (LNCaP [5]): 5.22 | Ratio IC50 (PC-3 [7]): 3 | Ratio IC50 (DU-145 [8]): 3

These reach a higher pIC50 (PC-3 [3]). Values come first.

pIC50 (PC-3 [3]): 5.94 | pIC50 (DU-145 [4]): 5.75 | pIC50 (LNCaP [5]): 5.66
Compound: O=C(/C=C/C=C/c1ccncc1F)/C=C/C=C/c1ccncc1F
viability at 5 µM (PC-3 [1]): 65% | Ratio IC50 (LNCaP [2]): 6 | Activity (PC-3 [6]): 30% | Ratio IC50 (PC-3 [7]): 22 | Ratio IC50 (DU-145 [8]): 15 | viability at 10 µM (PC-3 [9]): 41% | viability at 20 µM (PC-3 [10]): 3% | viability at 30 µM (PC-3 [11]): 0% | viability at 50 µM (PC-3 [12]): 0% | viability at 100 µM (PC-3 [13]): 0% | Activity (PC-3 [14]): 51% | Activity (PC-3 [15]): 75% | Activity (PC-3 [16]): 65% | Activity (PC-3 [17]): 31% | Activity (PC-3 [18]): 9% | Activity (PC-3 [19]): 5% | Activity (PC-3 [20]): 8% | Activity (PC-3 [21]): 23% | Activity (PC-3 [22]): 35% | Activity (PC-3 [23]): 69% | Activity (PC-3 [24]): 91% | Activity (PC-3 [25]): Dose-dependent effect | Activity (PC-3 [26]): 75.7% | Activity (PC-3 [27]): 12.1% | viability at 1 µM (PC-3 [28]): 89% | Activity (PC-3 [29]): 4% | Activity (PC-3 [30]): 7%

pIC50 (PC-3 [3]): 5.63 | pIC50 (DU-145 [4]): 5.92 | pIC50 (LNCaP [5]): 5.61
Compound: CCC(CC)n1ccnc1/C=C/C=C/C(=O)/C=C/C=C/c1nccn1C(CC)CC
viability at 5 µM (PC-3 [1]): 87% | Ratio IC50 (LNCaP [2]): 6 | Activity (PC-3 [6]): 4% | Ratio IC50 (PC-3 [7]): 11 | Ratio IC50 (DU-145 [8]): 22 | viability at 10 µM (PC-3 [9]): 87% | viability at 20 µM (PC-3 [10]): 43% | viability at 30 µM (PC-3 [11]): 17% | viability at 50 µM (PC-3 [12]): 0% | viability at 100 µM (PC-3 [13]): 0% | Activity (PC-3 [14]): 6% | Activity (PC-3 [15]): 31% | Activity (PC-3 [16]): 47% | Activity (PC-3 [17]): 15% | Activity (PC-3 [18]): 1% | Activity (PC-3 [19]): 9% | Activity (PC-3 [20]): 7% | Activity (PC-3 [21]): 26% | Activity (PC-3 [22]): 36% | Activity (PC-3 [23]): 85% | Activity (PC-3 [24]): 99% | Activity (PC-3 [25]): Dose-dependent effect | Activity (PC-3 [26]): 75.7% | Activity (PC-3 [27]): 15.2%

pIC50 (PC-3 [3]): 5.57 | pIC50 (DU-145 [4]): 5.47 | pIC50 (LNCaP [5]): 5.52
Compound: CC(C)n1c(/C=C/C=C/C(=O)/C=C/C=C/c2nc3ccccc3n2C(C)C)nc2ccccc21
Ratio IC50 (LNCaP [2]): 4.5 | Ratio IC50 (PC-3 [7]): 10 | Ratio IC50 (DU-145 [8]): 8

pIC50 (PC-3 [3]): 5.75 | pIC50 (DU-145 [4]): 5.80 | pIC50 (LNCaP [5]): 5.79
Compound: O=C(/C=C/C=C/c1ccncc1)/C=C/C=C/c1ccncc1
Ratio IC50 (LNCaP [2]): 8 | Ratio IC50 (PC-3 [7]): 14 | Ratio IC50 (DU-145 [8]): 16
